# High-throughput results (PubChem BioAssay)
# dFosB act-1 = activators of delta FosB homodimer, primary screen, biochemical, fluorescence polarization, TAMRA-CDK5 oligo, single point; hit rate 0.99% among 340,000; AID 493131, 2011; activation, % at 25 µM; purified delta FosB; percent of positive-control signal above neutral wells; Protein FosB (Mus musculus), P13346;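 active means mean activation above about 17%, with every replicate also reaching it, limit read from the data, passing the limit was not always enough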
# SR-BI DiI-HDL act = activators of SR-BI mediated DiI-HDL uptake, primary screen, ldlA[mSR-BI] CHO cells, DiI fluorescence | hit rate 0.096% among 320,000 | 3 h; 100 = double the neutral-control signal | activation, % at 12.5 µM;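 active means mean replicate activation of at least 60% and every replicate at or above 60%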;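 further: 0% = median plate neutral-control signal and 100% = twice that signal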
#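 Material: SR-BI-overexpressing, LDLR-lacking CHO cells | Dosing: Single compound concentration, delivered by pin transfer | Probe or stimulus: Labelled HDL, 10 µg/mL | Signal: Bottom-read cell fluorescence after medium removal, ex 550/em 595 nm | Schedule: 3 h, 37 °C | Evaluation: HDL uptake via cellular fluorescence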
# SR-BI DiI inh = inhibitors of SR-BI mediated HDL lipid uptake, primary screen, ldlA[mSR-BI] cells, fluorescence, single point; Scavenger receptor class B member 1 (Mus musculus), Q61009; ldlA[mSR-BI] CHO cells, DiI-HDL uptake fluorescence, 3 h; inhibition, % at 12.5 µM; hit rate 0.96% among 320,000;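 active means mean replicate inhibition of at least 70% and a set share of replicates each scoring 70 or more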;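 further: 0% = median of neutral control wells and 100% = median of positive control wells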
# Target sequence (Q61009 whole entry, looked up): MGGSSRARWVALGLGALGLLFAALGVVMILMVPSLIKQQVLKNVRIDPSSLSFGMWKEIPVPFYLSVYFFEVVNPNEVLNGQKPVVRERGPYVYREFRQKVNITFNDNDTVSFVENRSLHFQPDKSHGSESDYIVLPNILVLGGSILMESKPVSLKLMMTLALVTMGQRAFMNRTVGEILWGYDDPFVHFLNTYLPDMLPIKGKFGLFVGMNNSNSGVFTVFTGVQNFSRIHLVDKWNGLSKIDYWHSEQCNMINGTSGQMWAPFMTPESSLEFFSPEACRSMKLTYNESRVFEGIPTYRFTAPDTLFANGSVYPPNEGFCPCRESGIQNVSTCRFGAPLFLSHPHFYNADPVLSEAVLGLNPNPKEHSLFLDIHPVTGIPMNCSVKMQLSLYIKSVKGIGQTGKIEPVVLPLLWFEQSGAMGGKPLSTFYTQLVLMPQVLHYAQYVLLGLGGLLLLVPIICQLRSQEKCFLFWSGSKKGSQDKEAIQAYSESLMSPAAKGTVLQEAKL
# CDK5 p35 inh = inhibitors of human CDK5/p35 kinase, primary screen, biochemical, single concentration. Cyclin-dependent kinase 5 (Homo sapiens) + Cyclin-dependent kinase 5 activator 1 (Homo …. Recombinant CDK5/p35, ADP-Glo luminescence, 60 min. inhibition, % at 10 µM. hit rate 0.01% among 330,000;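 active means highest replicate inhibition of at least 50% and at least 75% of replicates reaching 50%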;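 further: plate controls were DMSO neutral control for no effect and GW8510 at 10 µM for full effect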
# dFosB act-2 = activators of mouse delta FosB DNA binding, confirmation, biochemical, fluorescence polarization, TAMRA-CDK5 oligo, cherry-picked samples. shares compounds with dFosB act-1. purified delta FosB; normalised: neutral wells 0, positive control 100. 2,400 tested, under 10 active. AID 588690, 2011. activation, % at 24.9 µM;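 active means highest replicate activation at or above 34% and every replicate reaching that threshold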;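 further: higher polarization means more probe DNA bound by delta FosB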
# Active calls of the source: *; ? = inconclusive; / = not tested or not shown. Shown are actives, neighbours in structure and some others; about 2% of the full set was active somewhere.
SMILES,dFosB act-1,SR-BI DiI-HDL act,SR-BI DiI inh,CDK5 p35 inh,dFosB act-2
C=CCn1c(=S)[nH]c2cc(C(=O)NCCc3ccc(S(N)(=O)=O)cc3)ccc2c1=O,4.8,-15.2,15.2,-0.6,/
O=C(Cn1nnc2c(cnn2-c2ccc(F)cc2)c1=O)Nc1ccccc1C(F)(F)F,2.7,18.2,-18.2,-1.8,/
Cc1ccc(CNC(=O)c2nnn(CC(=O)Nc3cccc(C)c3C)c2N)cc1,65.6*,21.8,-21.8,1.3,-1.4
CC(=O)c1sc(NC(=O)c2oc3ccc(F)cc3c2C)nc1C,59.2*,-25.8,25.8,-0.2,-8.2
CCCOc1ccccc1Cn1c(=O)oc2ccccc21,-5.9,-4.9,4.9,1.0,/
O=c1[nH]c2cc3c(cc2cc1C(c1nnnn1C1CCCC1)N1CCCc2ccccc21)OCCO3 (stereo not drawn),-5.5,9.2,-9.2,-0.4,/
Nn1c(SCC(=O)Nc2ccc3c(c2)OCO3)nnc1-c1ccc(Cl)cc1,64.2*,23.6,-23.6,-0.7,2.5
COc1cc2c(cc1NC(=O)Nc1ccccc1)oc1ccccc12,19.2*,-89.4,89.4*,-0.8,5.0
Cc1ccc(C)c(NC(=O)CCC(=O)NNC(=O)COc2cc(C)ccc2C)c1,36.4*,-19.3,19.3,0.4,-2.4
O=C(Nc1cnc2ccccn2c1=O)c1ccc(Cl)cc1Cl,19.1*,-1.5,1.5,2.9,4.6
COc1ccc(N2CCN(C(=O)COC(=O)c3ccc(-n4nc(C)cc4C)cc3)CC2)cc1,-6.3,-35.4,35.4,0.5,/
CCc1cccc(NC(=O)CC2Oc3ccccc3NC2=O)c1 (stereo not drawn),20.9*,1.7,-1.7,0.0,0.4
O=C(Nc1nc(-c2ccccc2)cs1)c1cccc([N+](=O)[O-])c1,2.0,-51.3,51.3,1.0,/
O=C(NC1CC2CCCC(C1)N2C(=O)Nc1ccccc1)C1CC1 (stereo not drawn),3.7,/,/,0.3,/
Cc1cc(C(C)(C)C)cc(S(=O)(=O)Nc2ccc(O)c(C(=O)O)c2)c1C,-0.3,44.9,-44.9,0.5,/
CCOc1ccc(C(=O)/C=C/Nc2ccc(S(=O)(=O)N=C(N)N)cc2)cc1,34.2*,11.8,-11.8,1.0,5.8
CCOC(=O)N1CCN(S(=O)(=O)c2ccc(C(=O)N(CCN(CC)CC)c3nc4c(C)cccc4s3)cc2)CC1,?,-14.5,14.5,2.2,/
CCOc1ccc(-n2c(SCC(=O)Nc3nccs3)nc3c(c2=O)SCC3)cc1,-5.5,3.3,-3.3,-0.1,/
CC(=O)c1sc(NC(=O)C2CCCN2S(=O)(=O)c2ccccc2F)nc1C (stereo not drawn),20.8*,-2.2,2.2,0.7,0.0
CSc1nsc(SC)c1NC(=O)Nc1ccccc1C,33.2*,-3.5,3.5,-1.1,6.8
COc1cc(NC(=O)c2ccc3c(c2)OCCO3)ccc1NC(=O)c1ccco1,2.2,-45.8,45.8,-1.2,/
CCc1ccc(NC(=O)Cn2c(=O)c3cccn3c3ccccc32)cc1,32.2*,1.5,-1.5,-2.6,4.6
Cc1ccc(CNC(=S)Nc2ccc(NS(=O)(=O)c3ccc(C)cc3)cc2)cc1,18.8*,-25.1,25.1,1.5,2.8
COc1ccc(C)cc1NC(=O)CCNC(=O)Cn1ccc2ccccc2c1=O,21.9*,-1.1,1.1,1.3,3.0
CCC1CCCCN1C(=O)COc1ccc2c3c(c(=O)oc2c1)CCC3 (stereo not drawn),-18.8,-37.4,37.4,-0.1,/
S=C(NCc1ccc2c(c1)OCO2)Nc1ccc(-c2nc3ccccc3[nH]2)cc1,31.7*,-3.3,3.3,0.7,-9.1
CCC(C)[C@H](NC(=O)C1CC(=O)N(c2ccc(OC)cc2)C1)C(=O)NC1CCCC1 (stereo partly drawn),4.9,-0.8,0.8,0.7,/
O=c1cc(NCCCO)c2ccccc2o1,0.6,8.0,-8.0,0.2,/
